Measured values from ChEMBL document CHEMBL2380298, “Synthesis and antimicrobial activity of novel amphiphilic aromatic amino alcohols” (2013).
In brackets after ≈: the same amount, converted by molar mass.

What was measured:
Type in all cases: functional
[1] = system: Staphylococcus epidermidis; assay: Antimicrobial activity against Staphylococcus epidermidis ATCC 12228 by broth dilution method; settings: Staphylococcus epidermidis, ATCC 12228
[2] = system: Staphylococcus aureus; assay: Bactericidal activity against methicillin-resistant Staphylococcus aureus clinical isolate 264 after 24 hrs; settings: isolate 264, 24 h
How it was run: (§1)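 Bactericidal concentration: 0.1 ml from wells at the MIC dilution and the dilutions on either side was streaked onto tryptic soy agar and incubated 24 h. It was taken as the lowest drug concentration giving no growth (100% killing).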

[3] = system: Staphylococcus aureus; assay: Bactericidal activity against methicillin-resistant Staphylococcus aureus clinical isolate 260 after 24 hrs; settings: isolate 260, 24 h; how it was run: as §1
[4] = system: Staphylococcus aureus; assay: Bactericidal activity against methicillin-resistant Staphylococcus aureus clinical isolate 259 after 24 hrs; settings: isolate 259, 24 h; how it was run: as §1
[5] = system: Staphylococcus aureus; assay: Bactericidal activity against methicillin-resistant Staphylococcus aureus clinical isolate 257 after 24 hrs; settings: isolate 257, 24 h; how it was run: as §1
[6] = system: Staphylococcus aureus; assay: Bactericidal activity against methicillin-resistant Staphylococcus aureus clinical isolate 255 after 24 hrs; settings: isolate 255, 24 h; how it was run: as §1
[7] = system: Staphylococcus aureus; assay: Bactericidal activity against methicillin-resistant Staphylococcus aureus clinical isolate 238 after 24 hrs; settings: isolate 238, 24 h; how it was run: as §1
[8] = system: Staphylococcus aureus; assay: Bactericidal activity against methicillin-resistant Staphylococcus aureus clinical isolate 237 after 24 hrs; settings: isolate 237, 24 h; how it was run: as §1
[9] = system: Staphylococcus aureus; assay: Bactericidal activity against methicillin-resistant Staphylococcus aureus clinical isolate 236 after 24 hrs; settings: isolate 236, 24 h; how it was run: as §1
[10] = system: Staphylococcus aureus; assay: Bactericidal activity against methicillin-resistant Staphylococcus aureus clinical isolate 235 after 24 hrs; settings: isolate 235, 24 h; how it was run: as §1
[11] = system: Staphylococcus aureus; assay: Bactericidal activity against methicillin-resistant Staphylococcus aureus clinical isolate 232 after 24 hrs; settings: isolate 232, 24 h; how it was run: as §1
[12] = system: Staphylococcus aureus; assay: Bactericidal activity against methicillin-resistant Staphylococcus aureus clinical isolate 231 after 24 hrs; settings: isolate 231, 24 h; how it was run: as §1
[13] = system: Staphylococcus aureus; assay: Bactericidal activity against methicillin-resistant Staphylococcus aureus clinical isolate 225 after 24 hrs; settings: isolate 225, 24 h; how it was run: as §1
[14] = system: Staphylococcus aureus; assay: Bactericidal activity against methicillin-resistant Staphylococcus aureus clinical isolate 218 after 24 hrs; settings: isolate 218, 24 h; how it was run: as §1
[15] = system: Staphylococcus aureus; assay: Bactericidal activity against methicillin-resistant Staphylococcus aureus clinical isolate 212 after 24 hrs; settings: isolate 212, 24 h; how it was run: as §1
[16] = system: Staphylococcus epidermidis; assay: Bactericidal activity against Staphylococcus epidermidis ATCC 12228 after 24 hrs; settings: ATCC 12228, 24 h
How it was run: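 MBC: after MIC determination, 0.1 ml from the MIC well and from two dilutions either side streaked on tryptic soy agar, incubated 24 h; MBC taken as lowest concentration giving no growth (100% kill).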

[17] = system: Staphylococcus aureus; assay: Antimicrobial activity against methicillin-resistant Staphylococcus aureus clinical isolate assessed as resistant isolates by broth dilution method
[18] = system: Staphylococcus aureus; assay: Antimicrobial activity against methicillin-resistant Staphylococcus aureus clinical isolate assessed as susceptible isolates by broth dilution method
[19] = system: Staphylococcus aureus; assay: Antimicrobial activity against methicillin-resistant Staphylococcus aureus clinical isolate by broth dilution method; settings: Staphylococcus aureus
[20] = system: Staphylococcus aureus; assay: Antimicrobial activity against methicillin-resistant Staphylococcus aureus clinical isolate 264 by broth dilution method
[21] = system: Staphylococcus aureus; assay: Antimicrobial activity against methicillin-resistant Staphylococcus aureus clinical isolate 260 by broth dilution method
[22] = system: Staphylococcus aureus; assay: Antimicrobial activity against methicillin-resistant Staphylococcus aureus clinical isolate 257 by broth dilution method
[23] = system: Staphylococcus aureus; assay: Antimicrobial activity against methicillin-resistant Staphylococcus aureus clinical isolate 259 by broth dilution method
[24] = system: Staphylococcus aureus; assay: Antimicrobial activity against methicillin-resistant Staphylococcus aureus clinical isolate 238 by broth dilution method
[25] = system: Staphylococcus aureus; assay: Antimicrobial activity against methicillin-resistant Staphylococcus aureus clinical isolate 255 by broth dilution method
[26] = system: Staphylococcus aureus; assay: Antimicrobial activity against methicillin-resistant Staphylococcus aureus clinical isolate 237 by broth dilution method
[27] = system: Staphylococcus aureus; assay: Antimicrobial activity against methicillin-resistant Staphylococcus aureus clinical isolate 236 by broth dilution method
[28] = system: Staphylococcus aureus; assay: Antimicrobial activity against methicillin-resistant Staphylococcus aureus clinical isolate 235 by broth dilution method
[29] = system: Staphylococcus aureus; assay: Antimicrobial activity against methicillin-resistant Staphylococcus aureus clinical isolate 232 by broth dilution method
[30] = system: Staphylococcus aureus; assay: Antimicrobial activity against methicillin-resistant Staphylococcus aureus clinical isolate 227 by broth dilution method
[31] = system: Staphylococcus aureus; assay: Antimicrobial activity against methicillin-resistant Staphylococcus aureus clinical isolate 231 by broth dilution method
[32] = system: Staphylococcus aureus; assay: Antimicrobial activity against methicillin-resistant Staphylococcus aureus clinical isolate 225 by broth dilution method
[33] = system: Staphylococcus aureus; assay: Antimicrobial activity against methicillin-resistant Staphylococcus aureus clinical isolate 215 by broth dilution method
[34] = system: Staphylococcus aureus; assay: Antimicrobial activity against methicillin-resistant Staphylococcus aureus clinical isolate 218 by broth dilution method
[35] = system: Staphylococcus aureus; assay: Antimicrobial activity against methicillin-resistant Staphylococcus aureus clinical isolate 212 by broth dilution method
[36] = system: Staphylococcus aureus; assay: Antimicrobial activity against methicillin-resistant Staphylococcus aureus clinical isolate 207 by broth dilution method
[37] = system: Staphylococcus aureus; assay: Antimicrobial activity against methicillin-resistant Staphylococcus aureus clinical isolate 205 by broth dilution method
[38] = system: Staphylococcus aureus; assay: Antimicrobial activity against methicillin-resistant Staphylococcus aureus clinical isolate 195 by broth dilution method
[39] = system: Staphylococcus aureus; assay: Antimicrobial activity against methicillin-resistant Staphylococcus aureus clinical isolate 178 by broth dilution method
[40] = system: Staphylococcus aureus; assay: Antimicrobial activity against methicillin-resistant Staphylococcus aureus clinical isolate 176 by broth dilution method
[41] = system: Pseudomonas aeruginosa; assay: Antimicrobial activity against Pseudomonas aeruginosa ATCC 27853 by broth dilution method

Structure (SMILES): O=C(N[C@H](CO)[C@H](O)c1ccc([N+](=O)[O-])cc1)C(Cl)Cl [CHLORAMPHENICOL]
- MIC [1]: 32 µg/mL (≈ 99 µM)
- MBC [2]: 64 µg/mL (≈ 198 µM)
- MBC [3]: 32 µg/mL (≈ 99 µM)
- MBC [4]: 8 µg/mL (≈ 24.8 µM)
- MBC [5]: 8 µg/mL (≈ 24.8 µM)
- MBC [6]: 8 µg/mL (≈ 24.8 µM)
- MBC [7]: 16 µg/mL (≈ 49.5 µM)
- MBC [8]: 16 µg/mL (≈ 49.5 µM)
- MBC [9]: 32 µg/mL (≈ 99 µM)
- MBC [10]: 32 µg/mL (≈ 99 µM)
- MBC [11]: 16 µg/mL (≈ 49.5 µM)
- MBC [12]: 16 µg/mL (≈ 49.5 µM)
- MBC [13]: 512 µg/mL (≈ 1580 µM)
- MBC [14]: 128 µg/mL (≈ 396 µM)
- MBC [15]: 128 µg/mL (≈ 396 µM)
- MBC [16]: 128 µg/mL (≈ 396 µM)
- Activity [17]: 56.3%
- Activity [18]: 43.7%
- MIC90 [19]: 32 µg/mL (≈ 99 µM)
- MIC [20]: 8 µg/mL (≈ 24.8 µM)
- MIC [21]: 4 µg/mL (≈ 12.4 µM)
- MIC [22]: 8 µg/mL (≈ 24.8 µM)
- MIC [23]: 128 µg/mL (≈ 396 µM)
- MIC [24]: 32 µg/mL (≈ 99 µM)
- MIC [25]: 4 µg/mL (≈ 12.4 µM)
- MIC [26]: 32 µg/mL (≈ 99 µM)
- MIC [27]: 64 µg/mL (≈ 198 µM)
- MIC [28]: 64 µg/mL (≈ 198 µM)
- MIC [29]: 64 µg/mL (≈ 198 µM)
- MIC [30]: 64 µg/mL (≈ 198 µM)
- MIC [31]: 64 µg/mL (≈ 198 µM)
- MIC [32]: 8 µg/mL (≈ 24.8 µM)
- MIC [33]: 64 µg/mL (≈ 198 µM)
- MIC [34]: 64 µg/mL (≈ 198 µM)
- MIC [35]: 8 µg/mL (≈ 24.8 µM)
- MIC [36]: 4 µg/mL (≈ 12.4 µM)
- MIC [37]: 8 µg/mL (≈ 24.8 µM)
- MIC [38]: 4 µg/mL (≈ 12.4 µM)
- MIC [39]: 4 µg/mL (≈ 12.4 µM)
- MIC [40]: 64 µg/mL (≈ 198 µM)
- MIC [41]: 32 µg/mL (≈ 99 µM)
